Assay [1] deals with MDA-MB-231. Description: Induction of apoptosis in human MDA-MB-231 cells assessed as PARP cleavage after 24 hrs by Western blotting. It is filed as functional, cell-based. In short, it runs like this:
(§1)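 MDA-MB-231 breast cancer cells were exposed to Smac mimetics for 24 hours. Cell proteins were then probed on Western blots with specific antibodies against cIAP-1, XIAP, cleaved caspase-8, pro- and cleaved caspase-3, and cleaved PARP. GAPDH served as the loading control.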
A general note: In western blotting, separated proteins are transferred to a membrane and probed.

The subject of assay [2] is MDA-MB-231. Description: Induction of apoptosis in human MDA-MB-231 cells assessed as increase in caspase 8 activation after 24 hrs by Western blotting. It is filed as functional, cell-based. Put shortly: as §1
Assay [3] relates to MDA-MB-231. The assay is described as follows: Induction of apoptosis in human MDA-MB-231 cells assessed as increase in caspase 3 activation after 24 hrs by Western blotting. It is filed as functional, cell-based. In short, it runs like this:
as §1

The subject of assay [4] is MDA-MB-231. The assay is described as follows: Induction of cIAP1 degradation in human MDA-MB-231 cells after 24 hrs by Western blotting. In kind it is functional, cell-based. In short, it runs like this: as §1
The subject of assay [5] is MDA-MB-231. Description: cells. As to conditions: Homo sapiens, MDA-MB-231, 96 h.

Molecules are shown by their SMILES.

This is an account of results in ChEMBL document CHEMBL1143377, “Design, synthesis, and evaluation of potent, nonpeptidic mimetics of second mitochondria-derived activator of caspases” (J Med Chem, 2009).

In the case of `CN[C@@H](C)C(=O)N[C@H]1CCCC[C@H]2[C@@H](Cc3ccccc3)C[C@@H](C(=O)N[C@@H]3CCCc4ccccc43)N2C1=O`, the Activity result in the assay with MDA-MB-231 [1], in the assay with MDA-MB-231 [2], in the assay on MDA-MB-231 [3] and in the assay with MDA-MB-231 [4] was “Dose-dependent effect” each time.
`CN[C@@H](C)C(=O)N[C@H]1C/C=C\C[C@H]2[C@@H](Cc3ccccc3)C[C@@H](C(=O)N[C@@H]3CCCc4ccccc43)N2C1=O`: inhibition in the assay on MDA-MB-231 [5] was half-maximal at 26 nM (IC50).
In the case of `CN[C@@H](C)C(=O)N[C@H]1CCCC[C@H]2CC[C@@H](C(=O)N[C@@H]3CCCc4ccccc43)N2C1=O`, the Activity entry in the assay with MDA-MB-231 [1], with MDA-MB-231 [2], in the assay with MDA-MB-231 [3] and in the assay with MDA-MB-231 [4] was “Dose-dependent effect” throughout.
For the molecule `CN[C@@H](C)C(=O)N[C@H]1CCCC[C@H]2CC[C@@H](C(=O)NC(c3ccccc3)c3ccccc3)N2C1=O`, the Activity entry with MDA-MB-231 [1], in the assay with MDA-MB-231 [2], in the assay on MDA-MB-231 [3] and with MDA-MB-231 [4] was “Dose-dependent effect” in each case. This molecule showed a 50% inhibitory concentration (IC50) in the assay with MDA-MB-231 [5] of 259 nM.

The IC50 is the concentration that gives 50% inhibition. Read a low IC50 as greater potency in that assay.
